# Screens deposited in PubChem BioAssay by several laboratories.
# STAT1 activator: STAT1 signaling activators, primary screen, cell-based, HTS, luciferase reporter; NIH 3T3 STAT1-luciferase reporter, IFN-gamma, luminescence; 100% = IFN-gamma alone, no compound; activation (% of control), % at 5.5 µM; actives 2.6% (n = 200,000);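 active = activation above the screen-wide mean activation plus 3 SD, cut at about 130% in these data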;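 also: raw ratio to IFN-gamma control signal so 100% means no change and 0% no light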
# FLuc inhib CS: firefly luciferase enzyme inhibitors, primary screen, artefact control for luciferase-based inhibitor screens, biochemical, luminescence, ATPLite. 10 min. inhibition, % at 10 µM. actives 1.5% (n = 200,000). AID 1006, 2008;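 active = inhibition above about 50% when tested at 10 µM, limit read from the data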
# Target sequence (P08659 whole entry, looked up): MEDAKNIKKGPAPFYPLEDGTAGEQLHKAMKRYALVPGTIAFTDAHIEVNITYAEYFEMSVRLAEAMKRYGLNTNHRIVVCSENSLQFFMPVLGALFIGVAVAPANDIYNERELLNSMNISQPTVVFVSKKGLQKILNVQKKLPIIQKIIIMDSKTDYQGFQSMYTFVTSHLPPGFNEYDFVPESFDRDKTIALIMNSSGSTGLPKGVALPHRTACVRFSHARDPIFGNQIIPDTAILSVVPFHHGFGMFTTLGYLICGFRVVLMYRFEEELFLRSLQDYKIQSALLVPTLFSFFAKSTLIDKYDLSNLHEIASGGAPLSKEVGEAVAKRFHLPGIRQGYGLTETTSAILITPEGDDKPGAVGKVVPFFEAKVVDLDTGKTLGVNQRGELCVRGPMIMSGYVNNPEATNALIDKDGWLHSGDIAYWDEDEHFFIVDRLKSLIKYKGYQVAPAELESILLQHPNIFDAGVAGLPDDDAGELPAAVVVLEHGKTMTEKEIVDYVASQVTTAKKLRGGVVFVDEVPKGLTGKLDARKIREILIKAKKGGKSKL
# NF-kB neuron act: activators of NF-kB expression in neurons, primary screen, cell-based, HTS; human neuronal cells, NF-kB reporter expression; active compounds read high; actives 1.6% (n = 190,000); fold change at 12.5 µM; in the data active = fold change above about 3.3
# APP 5'UTR act: activators of APP 5'UTR luciferase reporter, primary screen, SH-SY5Y cells; actives 1% (n = 190,000); AID 1276, 2008; activation, % at 2 µM; SH-SY5Y APP 5'UTR luciferase reporter, luminescence; zero percent = DMSO vehicle wells;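 active = activation above a set limit, based on mean plus 3 SD of controls, cut at about 140% in these data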
# FLuc act counter: FLuc activators, initial screening, artefact control for FLuc-dependent activation tests, biochemical, ATPlite luminescence | Luciferin 4-monooxygenase (Photinus pyralis), P08659 | ATPlite luciferase biochemical, 10 min; 0 = ATP-free wells, 1 = DMSO control | activation factor at 10 µM | 200,000 tested, under 10 active;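 active = luciferase activation factor, scaled between plate controls, of at least 2 with compound at 10 µM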
#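 Assay system: Luciferase/luciferin reagent mix; Medium: PBS as buffer for the ATP substrate; Dosing: test compounds dosed from 2 mM stocks in 100% DMSO; Times: 10 min, room temperature; Signal: luminescence from luciferase reaction; Read-out: luciferase activation; Controls: No-ATP low control, compound-free enzyme-plus-ATP high control.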
# An asterisk follows results filed as active; x = no result given. Compounds with a hit are over-represented: about 4.1% of the library has one in this group of screens.
SMILES,STAT1 activator,FLuc inhib CS,NF-kB neuron act,APP 5'UTR act,FLuc act counter
c1coc(CNc2ncnc3c2oc2ccccc23)c1,85,-1,1.8,7,1
COc1ccc(NC(C)=O)c(C)c1,98,-6,1.1,4,1.1
O=C(COc1ccc(Cl)cc1Cl)N/N=C/CCc1ccccc1,99,-7,1.3,6,1.1
CC(C)c1ccc2nc(N)sc2c1,113,67*,3.1,122,0.3
Cc1ccc(NC(=O)C(=O)N2CCCC2)cc1Cl,148*,10,3,89,0.9
O=C(Nc1ccncc1)c1cccs1,95,-1,0.99,-9,1
CC(C)(C)c1ccc(-c2noc(CCC(N)=O)n2)cc1,105,43,1.2,-72,0.6
O=C(OCC(=O)N1CCc2ccccc21)c1c2c(nc3ccccc13)CCCCC2,100,5,0.42,7,1
COc1cc(/C=N/NC(=O)CC2(C)OCCCO2)ccc1OCc1ccccc1,113,-4,1.2,4,1
CNc1ncc(C(=O)c2ccc(Br)cc2)s1,140*,41,3.5*,94,0.6
CCCCCOc1ccc(OC(=O)c2ccncc2)cc1,105,-2,3.8*,-12,1
O=C(CCc1ccccc1)N/N=C/c1cccc([N+](=O)[O-])c1,100,-7,1.1,11,1.1
c1ccc(-c2nnc3ccc(N4CCC5(CC4)OCCO5)nn23)cc1,109,-6,3.6*,10,1.1
O=C(Nc1ccc(CN2CCOCC2)cc1)c1ccccc1F,119,22,1.9,80,0.8
Cc1nc2ccc(NC(=O)c3sccc3C)cc2s1,143*,34,4.7*,163*,0.7
Cc1ccc(S(=O)(=O)Oc2ccc(N3C(=O)C4C5CCC(C5)C4C3=O)cc2)cc1 (stereo not drawn),88,-10,1.3,5,1.1
O=C(NC1CCCC1)c1cc2c(ccc3ccccc32)o1,137*,10,3.4*,10,0.9
CCOc1cccc2cc(C(=O)Nc3nccs3)c(=O)oc12,101,47,1.9,-8,0.5
O=C(N=c1nc2ccccn2s1)c1ccccc1,x,95*,x,x,0
Cc1ccsc1C(=O)NNC(=O)C1CC=CCC1C(=O)O (stereo not drawn),144*,-9,1.5,58,1.1
O=C(O)c1cccnc1Nc1ccc(Cl)cc1,143*,-2,2.8,11,1
O=C(NC(=S)Nc1cccnc1)c1cccs1,116,3,1.5,-2,1
Cn1cccc1/C=C1\Cc2ccccc2C1=O,140*,58*,7.2*,184*,0.4
N#Cc1nc(-c2ccco2)oc1NCc1ccco1,98,-4,1.5,5,1
O=C1CCC(=O)N1c1ccc(CSc2nnnn2C2CCCCC2)cc1,104,-2,1.1,-3,1
SMILES,STAT1 activator,FLuc inhib CS,NF-kB neuron act,APP 5'UTR act,FLuc act counter
O=C(N/N=C/c1cccc(F)c1)NC1CCCCC1,120,3,1.4,13,1
COc1cc(/C=C(/C(=O)c2cccs2)c2nc3ccccc3[nH]2)ccc1O,96,35,4.5*,43,0.6
Cc1ccc(C2/C(=C(/O)c3cnn(-c4ccccc4)c3C)C(=O)C(=O)N2CCN2CCOCC2)o1 (stereo not drawn),117,20,1.6,64,0.8
COc1ccccc1NC(=O)C1=C(C)NC(SCC(=O)c2ccc(C)cc2)=C(C#N)C1c1ccco1 (stereo not drawn),93,-2,0.84,-10,1
CN(C)c1ccc(N/C=C/C(=O)c2ccco2)cc1,71,96*,2.3,x,0
Nc1nc(COc2ccc(Cl)cc2)cs1,137*,16,1.1,53,0.8
Cc1ccc(-n2ncc(N(C)C)c(Cl)c2=O)cc1,132*,30,2.6,119,0.7
COc1ccc2occ(C(=O)c3cccs3)c2c1,128,33,4.3*,55,0.7
COc1ccc(/C=C/C(=O)Nc2nc(C)cc(C)n2)cc1OC,103,4,1.5,11,1
Cc1cc(NC(=O)/C=C/c2ccccc2)no1,130*,32,3.2,73,0.7
CCCc1nc2ccc(NC(=O)c3ccco3)cc2c(=O)n1Cc1ccc(Cl)cc1,115,0,1.2,15,1
Cc1ccc(NC(=O)CCn2nnc3ccccc32)cc1,130*,-5,2.2,20,1.1
Fc1ccc(Nc2ccnc(Nc3ccc(F)cc3)n2)cc1,137*,5,2.9,77,0.9
Cc1nc2ccccn2c1C(=O)NNC(=S)Nc1ccc(Cl)cc1,105,-3,1.2,15,1
Cc1c(C)c2c(C)[nH]nc2oc1=O,92,-7,0.99,-4,1.1
Nc1nc(CSc2ccccn2)nc(Nc2ccccc2)n1,148*,3,4.7*,134,1
Cc1ccc(C(=O)Nc2ccccc2C(=O)NCc2ccco2)cc1S(=O)(=O)N1CCCCC1,100,-7,0.51,-12,1.1
O=C(NCCn1ccc2ccccc21)c1ccc2c(c1)OCO2,139*,10,5.7*,150*,0.9
COc1ccc(OC)c(N=CC2=C(O)CC(C)(C)CC2=O)c1,102,-4,0.74,-4,1
O=C(N/N=C/c1ccccn1)c1cc(-c2ccc3ccccc3c2)n[nH]1,148*,6,0.74,5,0.9
O=c1o[nH]c(-c2ccccc2)c1C=Nc1ccc(Cl)cc1,102,-1,1.1,18,1
Cc1ccc(C(=O)CC(c2cccs2)S(=O)(=O)c2ccc(C)cc2)cc1 (stereo not drawn),111,8,1.3,56,0.9
Cc1ccc(S(=O)(=O)N(C)CCCC(=O)Nc2ccncc2)cc1,82,-5,0.92,-18,1
Cc1ncc(CO)c(/C=N/N=C/c2ccccc2O)c1O,110,8,3.6*,64,0.9
CC(=O)c1cnc(Nc2cccc(Cl)c2Cl)s1,136*,-2,2,69,1
COCc1[nH]nc2c1C(c1ccccc1F)C(C#N)=C(N)O2 (stereo not drawn),85,-5,0.94,-11,1
Cc1ccc(NC(=O)N2CCCc3ccccc32)cc1,105,7,1.4,15,0.9
CC(C)n1cnc2cc(NCc3ccco3)ccc21,114,58*,1.1,21,0.4
COCCNC(=S)N/N=C/c1ccc2c(c1)OCCO2,98,59*,1.1,-19,0.4
COc1ccc(-c2nc(C#N)c(NCc3ccco3)o2)cc1,106,8,3.6*,70,0.9
